Laboratory results: ChEMBL document CHEMBL1147862, “Studies on synthesis and pharmacological activities of 3,6-disubstituted-1,2,4-triazolo[3,4-b]-1,3,4-thiadiazoles and their dihydro analogues” (2007)

Legend:
Type in all cases: functional
Mus musculus [1] = assay: Analgesic activity in Swiss mouse assessed as increase in reaction time at 20 mg/kg, po after 30 mins by Eddy's hot plate technique
Summary of the method: (§1)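 Swiss mice of either sex, 25–35 g, placed one at a time on a hot plate held at 55 °C. End point is paw licking or jumping, whichever comes first, with a 15 s cut-off to avoid paw injury. Reaction time is recorded and reported as percent increase in reaction time.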

Mus musculus [2] = assay: Analgesic activity in Swiss mouse assessed as increase in reaction time at 20 mg/kg, po after 60 mins by Eddy's hot plate technique; summary of the method: as §1
Mus musculus [3] = assay: Analgesic activity in Swiss mouse assessed as increase in reaction time at 20 mg/kg, po after 90 mins by Eddy's hot plate technique; summary of the method: as §1
Candida albicans [4] = assay: Antifungal activity against Candida albicans at 10 ug/ml by paper disc method; conditions: read-out: IZ
Candida albicans [5] = assay: Antifungal activity against Candida albicans at 20 ug/ml by paper disc method; conditions: read-out: IZ
Candida albicans [6] = assay: Antifungal activity against Candida albicans at 30 ug/ml by paper disc method; conditions: read-out: IZ
Aspergillus niger [7] = assay: Antifungal activity against Aspergillus niger at 10 ug/ml by paper disc method; conditions: read-out: IZ
Aspergillus niger [8] = assay: Antifungal activity against Aspergillus niger at 20 ug/ml by paper disc method; conditions: read-out: IZ
Aspergillus niger [9] = assay: Antifungal activity against Aspergillus niger at 30 ug/ml by paper disc method; conditions: read-out: IZ
Escherichia coli [10] = assay: Antibacterial activity against Escherichia coli at 10 ug/ml by agar plate diffusion technique; conditions: read-out: IZ
Escherichia coli [11] = assay: Antibacterial activity against Escherichia coli at 20 ug/ml by agar plate diffusion technique; conditions: read-out: IZ
Escherichia coli [12] = assay: Antibacterial activity against Escherichia coli at 30 ug/ml by agar plate diffusion technique; conditions: read-out: IZ
Pseudomonas aeruginosa [13] = assay: Antibacterial activity against Pseudomonas aeruginosa at 10 ug/ml by agar plate diffusion technique; conditions: read-out: IZ
Pseudomonas aeruginosa [14] = assay: Antibacterial activity against Pseudomonas aeruginosa at 20 ug/ml by agar plate diffusion technique; conditions: read-out: IZ
Pseudomonas aeruginosa [15] = assay: Antibacterial activity against Pseudomonas aeruginosa at 30 ug/ml by agar plate diffusion technique; conditions: read-out: IZ
Bacillus subtilis [16] = assay: Antibacterial activity against Bacillus subtilis at 10 ug/ml by agar plate diffusion technique; conditions: read-out: IZ
Bacillus subtilis [17] = assay: Antibacterial activity against Bacillus subtilis at 20 ug/ml by agar plate diffusion technique; conditions: read-out: IZ
Bacillus subtilis [18] = assay: Antibacterial activity against Bacillus subtilis at 30 ug/ml by agar plate diffusion technique; conditions: read-out: IZ
Staphylococcus aureus [19] = assay: Antibacterial activity against Staphylococcus aureus at 10 ug/ml by agar plate diffusion technique; conditions: read-out: IZ
Staphylococcus aureus [20] = assay: Antibacterial activity against Staphylococcus aureus at 20 ug/ml by agar plate diffusion technique; conditions: read-out: IZ
Staphylococcus aureus [21] = assay: Antibacterial activity against Staphylococcus aureus at 30 ug/ml by agar plate diffusion technique; conditions: read-out: IZ
Rattus norvegicus [22] = assay: Antiinflammatory activity in Wistar Albino rat assessed as inhibition of carrageenan-induced paw oedema at 20 mg/kg after 1 hr relative to control
Summary of the method: (§2)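 Wistar albino rats, 150–200 g, six per group, dosed orally with a 20 mg/kg suspension; control gets 0.1 ml 1% gum acacia. After 30 min, 0.1 ml 1% carrageenan in saline is injected subplantar into the right hind paw. Paw volume is read by plethysmograph at 0–4 h. Inhibition = 100(1 − Vtest/Vcontrol) on mean volume increase.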

Rattus norvegicus [23] = assay: Antiinflammatory activity in Wistar Albino rat assessed as inhibition of carrageenan-induced paw oedema at 20 mg/kg after 2 hrs relative to control; summary of the method: as §2
Rattus norvegicus [24] = assay: Antiinflammatory activity in Wistar Albino rat assessed as inhibition of carrageenan-induced paw oedema at 20 mg/kg after 3 hrs relative to control; summary of the method: as §2
Rattus norvegicus [25] = assay: Antiinflammatory activity in Wistar Albino rat assessed as inhibition of carrageenan-induced paw oedema at 20 mg/kg after 4 hrs relative to control; summary of the method: as §2

Compound | Activity (Mus musculus [1]) | Activity (Mus musculus [2]) | Activity (Mus musculus [3]) | zone of inhibition at 10 µg/mL (Candida albicans [4]) | zone of inhibition at 20 µg/mL (Candida albicans [5]) | zone of inhibition at 30 µg/mL (Candida albicans [6]) | zone of inhibition at 10 µg/mL (Aspergillus niger [7]) | zone of inhibition at 20 µg/mL (Aspergillus niger [8]) | zone of inhibition at 30 µg/mL (Aspergillus niger [9]) | zone of inhibition at 10 µg/mL (Escherichia coli [10]) | zone of inhibition at 20 µg/mL (Escherichia coli [11]) | zone of inhibition at 30 µg/mL (Escherichia coli [12]) | zone of inhibition at 10 µg/mL (Pseudomonas aeruginosa [13]) | zone of inhibition at 20 µg/mL (Pseudomonas aeruginosa [14]) | zone of inhibition at 30 µg/mL (Pseudomonas aeruginosa [15]) | zone of inhibition at 10 µg/mL (Bacillus subtilis [16]) | zone of inhibition at 20 µg/mL (Bacillus subtilis [17]) | zone of inhibition at 30 µg/mL (Bacillus subtilis [18]) | zone of inhibition at 10 µg/mL (Staphylococcus aureus [19]) | zone of inhibition at 20 µg/mL (Staphylococcus aureus [20]) | other results
Cc1occc1-c1nnc2sc(-c3ccnc(Cl)c3)nn12 | 6.04% | 11.35% | 20.34% | 7.26 mm | 14 mm | 21.9 mm | 7.38 mm | 14.3 mm | 20.7 mm | 7.48 mm | 14.8 mm | 20.2 mm | 7.79 mm | 13.8 mm | 20.6 mm | 7.82 mm | 14.6 mm | 20.4 mm | 7.82 mm | 14.7 mm | zone of inhibition at 30 µg/mL (Staphylococcus aureus [21]): 19.2 mm; inhibition in vivo at 20 mg/kg (Rattus norvegicus [22]): 10.1%; inhibition in vivo at 20 mg/kg (Rattus norvegicus [23]): 15.3%; inhibition in vivo at 20 mg/kg (Rattus norvegicus [24]): 24.1%; inhibition in vivo at 20 mg/kg (Rattus norvegicus [25]): 27.1%
COc1ccc2[nH]cc(Cc3nn4c(Cc5ccc(OC)c(OC)c5)nnc4s3)c2c1 | 11.92% | 19.06% | 28.32% | 4.12 mm | 8.3 mm | 10 mm | 4.24 mm | 8.1 mm | 10.4 mm | 4.72 mm | 8.49 mm | 12.9 mm | 4.9 mm | 8.42 mm | 12.3 mm | 4.92 mm | 8.18 mm | 13.7 mm | 4.82 mm | 8.39 mm | zone of inhibition at 30 µg/mL (Staphylococcus aureus [21]): 13.6 mm; inhibition in vivo at 20 mg/kg (Rattus norvegicus [22]): 4.11%; inhibition in vivo at 20 mg/kg (Rattus norvegicus [23]): 11.6%; inhibition in vivo at 20 mg/kg (Rattus norvegicus [24]): 19.1%; inhibition in vivo at 20 mg/kg (Rattus norvegicus [25]): 29.6%
Cc1occc1-c1nnc2sc(-c3cc(O)nc(O)c3)nn12 | 4.35% | 11.45% | 19.35% | 5.34 mm | 10 mm | 17.3 mm | 5.14 mm | 8.48 mm | 14.8 mm | 5.38 mm | 8.79 mm | 14.1 mm | 5.95 mm | 9.81 mm | 14.2 mm | 6.02 mm | 10.4 mm | 14.8 mm | 6.07 mm | 10.8 mm | zone of inhibition at 30 µg/mL (Staphylococcus aureus [21]): 14.5 mm; inhibition in vivo at 20 mg/kg (Rattus norvegicus [22]): 6.25%; inhibition in vivo at 20 mg/kg (Rattus norvegicus [23]): 11.4%; inhibition in vivo at 20 mg/kg (Rattus norvegicus [24]): 16.5%; inhibition in vivo at 20 mg/kg (Rattus norvegicus [25]): 21.7%
COc1ccc(Cc2nnc3sc(-c4cc(C)nc5ccccc45)nn23)cc1OC | 5.96% | 11.05% | 20.14% | 5.48 mm | 12 mm | 17.5 mm | 6.25 mm | 13 mm | 16.7 mm | 5.25 mm | 8.8 mm | 16 mm | 5.26 mm | 10.1 mm | 16.1 mm | 6.29 mm | 10.2 mm | 16.1 mm | 6.72 mm | 11.7 mm | zone of inhibition at 30 µg/mL (Staphylococcus aureus [21]): 16.6 mm; inhibition in vivo at 20 mg/kg (Rattus norvegicus [22]): 10.2%; inhibition in vivo at 20 mg/kg (Rattus norvegicus [23]): 13.2%; inhibition in vivo at 20 mg/kg (Rattus norvegicus [24]): 21.2%; inhibition in vivo at 20 mg/kg (Rattus norvegicus [25]): 24.9%
COc1ccc(Cl)c(-c2nnc3sc(-c4cc(-c5ccccc5)nc5ccccc45)nn23)c1 | 5.34% | 15.68% | 26.85% | 5.64 mm | 12.8 mm | 18.8 mm | 6.04 mm | 11.6 mm | 17.6 mm | 6.86 mm | 11.7 mm | 16.5 mm | 6.72 mm | 11.4 mm | 15.5 mm | 6.82 mm | 11.2 mm | 16.2 mm | 5.82 mm | 10.1 mm | zone of inhibition at 30 µg/mL (Staphylococcus aureus [21]): 16.4 mm; inhibition in vivo at 20 mg/kg (Rattus norvegicus [22]): 11.6%; inhibition in vivo at 20 mg/kg (Rattus norvegicus [23]): 17.2%; inhibition in vivo at 20 mg/kg (Rattus norvegicus [24]): 20.1%; inhibition in vivo at 20 mg/kg (Rattus norvegicus [25]): 24.5%
COc1ccc(Cl)c(-c2nnc3sc(-c4cc(O)nc(O)c4)nn23)c1 | 5.68% | 15.18% | 26.14% | 4.14 mm | 7.15 mm | 15 mm | 4.82 mm | 8.06 mm | 13.6 mm | 4.18 mm | 8 mm | 13.2 mm | 4.84 mm | 9.06 mm | 13.3 mm | 4.7 mm | 8.38 mm | 13.8 mm | 4.57 mm | 8.82 mm | zone of inhibition at 30 µg/mL (Staphylococcus aureus [21]): 13.7 mm; inhibition in vivo at 20 mg/kg (Rattus norvegicus [22]): 8.35%; inhibition in vivo at 20 mg/kg (Rattus norvegicus [23]): 14.2%; inhibition in vivo at 20 mg/kg (Rattus norvegicus [24]): 21%; inhibition in vivo at 20 mg/kg (Rattus norvegicus [25]): 23.4%
COc1ccc(Cc2nnc3n2NC(c2ccc[nH]2)S3)cc1OC (stereo not given) | 7.6% | 12.65% | 21.06% | 4.7 mm | 8.12 mm | 13.1 mm | 4.68 mm | 9.12 mm | 12.2 mm | 4.48 mm | 7.18 mm | 14.2 mm | 7.33 mm | 11.7 mm | 13.3 mm | 4.32 mm | 8.32 mm | 12 mm | 4.02 mm | 7.64 mm | zone of inhibition at 30 µg/mL (Staphylococcus aureus [21]): 10.6 mm; inhibition in vivo at 20 mg/kg (Rattus norvegicus [22]): 13.2%; inhibition in vivo at 20 mg/kg (Rattus norvegicus [23]): 15.9%; inhibition in vivo at 20 mg/kg (Rattus norvegicus [24]): 17.7%; inhibition in vivo at 20 mg/kg (Rattus norvegicus [25]): 21.5%
COc1ccc(Cc2nnc3sc(-c4ccnc5ccccc45)nn23)cc1OC | 7.55% | 16.8% | 21.96% | 6.14 mm | 13.7 mm | 17.8 mm | 6.32 mm | 13 mm | 18 mm | 7.85 mm | 14.4 mm | 18.6 mm | 7.7 mm | 14.1 mm | 18.2 mm | 7.4 mm | 13.3 mm | 18.7 mm | 6.96 mm | 12.6 mm | zone of inhibition at 30 µg/mL (Staphylococcus aureus [21]): 18.3 mm; inhibition in vivo at 20 mg/kg (Rattus norvegicus [22]): 14.6%; inhibition in vivo at 20 mg/kg (Rattus norvegicus [23]): 17.1%; inhibition in vivo at 20 mg/kg (Rattus norvegicus [24]): 19.1%; inhibition in vivo at 20 mg/kg (Rattus norvegicus [25]): 24.8%
